Consider 15 molecules from ChEMBL document CHEMBL1124676, “Hypoxia-selective antitumor agents. 2. Electronic effects of 4-substituents on the mechanisms of cytotoxicity and metabolic stability of nitracrine derivatives” (J Med Chem, 1989).

Data set [1] in a line: Hypersensitivity factor (HF) of IC50 (AA8) / IC50 (UV-4) of compound for repair deffective mutants. Format: functional. In a few lines:
(§1)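 Miniassay: AA8, UV-4, UV-5 or EM-9 cells were seeded at 2 × 10^4 cells/mL in 24-well dishes. After 24 h, five 2-fold serial concentrations were added in duplicate and held 4 h at 37 °C. Cells were washed, grown 30 h more, trypsinized and counted electronically. IC50 is 50% of mean control cell density. HF = IC50(AA8)/IC50(mutant), mean ± SE of 2–4 experiments.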

The nature of data set [2]: Hypersensitivity factor (HF) of IC50 (AA8) / IC50 (EM-9) of compound for repair deffective mutants. Format: functional. In short, it runs like this:
as §1

Data set [3] is described as follows: Hypersensitivity factor (HF) of IC50 (AA8) / IC50 (UV-5) of compound for repair deffective mutants. The format is functional. In a few lines: as §1
Data set [4] in a line: Ratio of growth inhibition of compound to reduce cell density by 50% of repair deffective mutant UV-4 cells in 96-well cultures under aerobic and hypoxic conditions (air/N2). Format: functional. In a few lines:
(§2)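 Microassay: 200 AA8 or 300 UV-4 viable cells/well plus 5000 irradiated (35 Gy) AA8 feeder cells. Serial 2-fold drug dilutions added after 24 h. Plates held 18 h at 37 °C in chambers flushed with 5% CO2 in air or in N2 (with 1% H2, Pd catalyst). Then washed, grown 72-78 h, stained with methylene blue, A620−A405. IC50 vs 50% of control; three independent experiments.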

A short description of data set [5]: Half life of extracellular bioactivity assessed by bioassay of culture supernatant against hypoxic UV-4 cells. The settings on record: chinese hamster, hypoxic UV-4 cell cultures (culture supernatant). Format: ADME, cell-based, Cricetulus griseus, UV4. In a few lines:
(§3)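 Plateau-phase AA8 cells, 10^6 cells/mL, stirred suspension under 5% CO2 in air or N2. Supernatants sampled over time (spun 1300g × 1 min) and dilutions assayed against log-phase UV-4 (seeded 3 × 10^3 cells/mL, 24 h earlier), 4-day continuous exposure, methylene blue staining. Activity remaining = IC50 at time zero / apparent IC50; half-life and zero-time intercept from log-linear regression.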

Data set [6] can be described thus: Extrapolated fraction of biological activity remaining at time zero of hypoxic AA8 suspension cultures. The format is ADME. The note with it: hamster. In a few lines: as §3
Data set [7] is described as follows: Ratio of growth inhibition of compound to reduce cell density by 50% of AA8 cells under aerobic and hypoxic conditions (air/N2). Format: functional, CHO-AA8. In a few lines:
as §2

Data set [8] concerns CHO-AA8. Description: Inhibitory activity to reduce cell density by 50% of AA8 cells under aerobic conditions. Format: functional, cell-based. The settings on record: Cricetulus griseus. In a few lines: as §2
Data set [9] relates to UV4. Description: Inhibitory concentration required to reduce cell density in UV-4 cells to 50% of controls (cells were exposed to compound for 4 days continuously). Format: functional, cell-based. The note with it: Cricetulus griseus, UV4, 96 h. In short, it runs like this: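 UV-4 cells seeded at 3 × 10^3 cells/mL about 24 h before drug, exposed continuously for 4 days, then methylene blue staining. IC50 = concentration reducing absorbance to 50% of controls; six determinations.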

Data set [10] concerns UV4. Description: Inhibitory ativity to reduce cell density by 50% of repair deffective mutant UV-4 cells in 96-well cultures under aerobic conditions. The format is functional, cell-based. The note with it: Cricetulus griseus. In short, it runs like this: as §2
Data set [11] in a line: Ratio for […], expressed as hypersensitivity factor under aerobic conditions. Format: functional. In short, it runs like this:
as §2

Data set [12] can be described thus: (§4) Extrapolated fraction of biological activity remaining at time zero of stirred aerobic AA8 suspension cultures. The format is ADME. The note with it: hamster. In a few lines: as §3
A short description of data set [13]: Half life of extracellular bioactivity assessed by bioassay of culture supernatant against aerobic UV-4 cells. Format: ADME, cell-based, Cricetulus griseus, UV4. The note with it: chinese hamster, aerobic UV-4 cell cultures (culture supernatant). In a few lines: as §3
Data set [14] in a line: Total compound concentration in AA8 suspension cultures at zero time. The format is ADME. The settings on record: hamster.
Data set [15] deals with CHO-AA8. The data set is described as §4. The format is functional, Cricetulus griseus. In a few lines: as §3
Data set [16] is described as follows: Half life of extracellular bioactivity assessed by bioassay of culture supernatant against aerobic UV-4 cells; No statistically significant trend with time. The settings on record: chinese hamster, uv4. Format: ADME, cell-based, Cricetulus griseus. In short, it runs like this:
as §3

The nature of data set [17]: Ratio for hypoxic AA8/ hypoxic UV-4, expressed as hypersensitivity factor under hypoxic conditions. Format: functional. In a few lines: as §2

As for `COc1cc(NS(C)(=O)=O)ccc1Nc1c2ccccc2nc2ccccc12`, the Ratio in data set [1] is 0.9; in data set [2], 0.68; in [3] it was 0.9.

Take `O=C(O)CCCc1ccc(N(CCCl)CCCl)cc1`: the Ratio is 43 in [1], 0.69 in data set [2] and 1.4 in [3].

For `O=[N+]([O-])c1cc[n+]([O-])c2ccccc12` [4-NITROQUINOLINE-1-OXIDE], the Ratio in data set [1] worked out at 17; in data set [2], 0.8; in data set [3] it was 16.

In the case of `CO[C@@]12[C@H](COC(N)=O)C3=C(C(=O)C(C)=C(N)C3=O)N1C[C@@H]1N[C@@H]12`, the Ratio in data set [1] amounted to 86; in data set [2], 0.78; in data set [3], 2.35.

As a reminder, the half-life is the time in which the quantity being followed falls by half. A lower half-life goes with rapid decline. The term IC50 denotes the point on the concentration scale where inhibition reaches its midpoint. The low end stands for greater potency, the high end for weaker potency. Take `CN(C)CCCNc1c2ccccc2nc2c(N(C)C)ccc([N+](=O)[O-])c12`: the values for the Ratio in [4], in data set [7] and in data set [11] were 2.3, 3.3 and 2.1, respectively. Further, the half-life is 2.3 h in [5] and 4.8 h in [13]. Also, the A0 was 0.68 in [6] and 0.78 in [12]. Further, the 50% inhibitory concentration (IC50) with CHO-AA8 [8] was 18900 nM; in the data set with UV4 [9], 410 nM; with UV4 [10], 6200 nM.

As to `CN(C)CCCNc1c2ccccc2nc2cccc([N+](=O)[O-])c12` [NITRACRINE], the Ratio in data set [1] is 12.8; in [4], 3.8; in data set [2] it was 1.8; in data set [3], 8; in data set [11] it was 14.9. Moreover, the half-life in data set [5] is 0.84 h; in data set [13], 7.3 h. For the same molecule, the A0 is 0.98 in data set [6] and 0.86 in data set [12]. This molecule also gave a CO in [14] of 0.04 mM. Also, the concentration for half-maximal inhibition (IC50) in the data set with CHO-AA8 [8] is 26.3 nM; with UV4 [9], 0.66 nM; in the data set with UV4 [10], 2 nM.

On to `CN(C)CCCNc1c2ccccc2nc2c(N(CCO)CCO)ccc([N+](=O)[O-])c12`, for which the IC50 in the data set with CHO-AA8 [8] was found to be 62000 nM; with UV4 [10], 19400 nM.

For the molecule `CN(C)CCCNc1c2ccccc2nc2c(Cl)ccc([N+](=O)[O-])c12`, the Ratio was 4.9 in data set [4], 3.7 in data set [7] and 13 in data set [11]. In addition, the half-life is 0.68 h in data set [5] and 4.3 h in [13]. For the same molecule, the figures for the A0 in [6] and in [12] were 0.56 and 0.79, respectively. In addition, the CO in data set [14] is on record as 0.04 mM. Besides, the results for the IC50 in the data set with CHO-AA8 [8], in the data set with UV4 [9] and in the data set with UV4 [10] were 33 nM, 0.62 nM and 3.3 nM, respectively.

`CCOS(C)(=O)=O` [METHANESULFONIC ACID ETHYL ESTER]: the Ratio in [1] came to 1.3; in [2] it was 6.3; in [3], 1.2.

Regarding `CN(C)CCCNc1c2ccccc2nc2ccccc12`, the Ratio in data set [1] is 1.03; in data set [2], 0.78; in data set [3], 0.87.

As for `COc1ccc([N+](=O)[O-])c2c(NCCCN(C)C)c3ccccc3nc12`, the figures for the Ratio in [4], in data set [7] and in data set [11] were 4.2, 5.3 and 7.8, respectively. The half-life in data set [5] is 5.2 h; in data set [13] it was 14 h. Besides, the A0 in data set [6] is recorded as 0.78; in data set [12], 0.76. For the same molecule, the CO in data set [14] turned out to be 3 mM. Moreover, the IC50 was determined as 616 nM in the data set on CHO-AA8 [8], 14.5 nM in the data set with UV4 [9] and 63 nM with UV4 [10].

On to `COC(=O)c1ccc([N+](=O)[O-])c2c(NCCCN(C)C)c3ccccc3nc12`, for which the Ratio is 1.2 in data set [4], 1.2 in data set [7], 1.5 in data set [11] and 1.5 in [17]. For the same molecule, the half-life in [5] is 3.9 h. For the same molecule, the A0 is given as 0.45 in [6] and 0.47 in the data set with CHO-AA8 [15]. The CO in data set [14] came to 0.01 mM. For the same molecule, the results for the 50% inhibitory concentration (IC50) in the data set on CHO-AA8 [8], with UV4 [9] and with UV4 [10] were 2900 nM, 590 nM and 1950 nM, respectively. Also, in data set [16], the T1/2 entry is on record as “Not Active”.

Consider `Cc1ccc([N+](=O)[O-])c2c(NCCCN(C)C)c3ccccc3nc12`, for which the Ratio in data set [4] was 4.6; in data set [7], 5; in data set [11], 9. Further, the half-life in data set [5] was 0.99 h. Also, the A0 in data set [6] is listed as 1.12; in data set [12] it was 0.65. The molecule also displayed a CO in [14] of 0.2 mM. Also, the IC50 came to 76 nM with CHO-AA8 [8], 1.65 nM in the data set on UV4 [9] and 8 nM in the data set on UV4 [10]. The T1/2 result in [16] is reported as “Not Active”.

As for `CC(=O)OCCN(CCOC(C)=O)c1ccc([N+](=O)[O-])c2c(NCCCN(C)C)c3ccccc3nc12`, the Ratio turned out to be 4.8 in data set [4], 4.5 in [7] and 4.8 in data set [11]. Moreover, the values for the half-life in [5] and in data set [13] were 8.4 h and 18 h, respectively. Also, the results for the A0 in data set [6] and in data set [12] were 1.03 and 1.11, respectively. Further, the IC50 with CHO-AA8 [8] is 43000 nM; with UV4 [9], 3450 nM; in the data set on UV4 [10], 11600 nM.

In the case of `CN(C)CCCNc1c2ccccc2nc2c(F)ccc([N+](=O)[O-])c12`, the Ratio in data set [4] was found to be 1.4; in data set [7], 1.3; in [11], 21. For the same molecule, the half-life in data set [5] was 0.77 h; in data set [13], 0.91 h. Besides, the A0 in data set [6] is given as 0.84; in data set [12] it was 0.64. The same molecule came in with a CO in data set [14] of 0.1 mM. Further, the half-inhibitory concentration (IC50) in the data set with CHO-AA8 [8] is 250 nM; in the data set on UV4 [9] it was 2 nM; in the data set with UV4 [10] it was 12 nM.
